According to ChEMBL document CHEMBL1143989, “New anti-viral drugs for the treatment of the common cold” (Bioorg Med Chem, 2008):
Converted amounts (≈) assume the structure as drawn. The source made the active and inactive calls. The rule behind the calls is not given here.

Key:
[1] = biological target: T1, Human rhinovirus A protease (Human rhinovirus sp.) (UniProt Q4U254); experiment: Inhibition of HRV14 3C protease in presence of dithiothreitol; conditions: rhinovirus B14
T1 sequence (whole entry): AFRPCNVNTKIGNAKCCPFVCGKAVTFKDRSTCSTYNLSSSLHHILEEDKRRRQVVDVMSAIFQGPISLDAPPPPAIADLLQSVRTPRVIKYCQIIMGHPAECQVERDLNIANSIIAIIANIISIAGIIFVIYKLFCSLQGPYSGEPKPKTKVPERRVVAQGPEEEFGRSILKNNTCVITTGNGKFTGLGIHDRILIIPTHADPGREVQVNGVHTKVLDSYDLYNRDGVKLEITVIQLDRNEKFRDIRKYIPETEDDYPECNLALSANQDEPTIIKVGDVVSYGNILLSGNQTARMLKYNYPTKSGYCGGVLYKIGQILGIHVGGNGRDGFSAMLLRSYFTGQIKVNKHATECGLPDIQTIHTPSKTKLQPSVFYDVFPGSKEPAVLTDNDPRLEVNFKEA

[2] = biological target: T1, Human rhinovirus A protease (Human rhinovirus sp.); experiment: Inhibition of HRV14 3C protease at 10 uM; conditions: rhinovirus B14
Outline: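 Recombinant HRV14 3C protease at 0.7 uM with EALFQ-pNA chromogenic substrate, compound at 10 µM final, 1% DMSO final. Buffer: 25 mM Hepes pH 7.5, 150 mM NaCl, 0.12 mM DTT, 1 mM EDTA. Started by adding enzyme; A405 read at 0 and 60 min at 30 °C. Percent inhibition vs uninhibited control; duplicates, mean ± SD.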

[3] = biological target: T1, Human rhinovirus A protease (Human rhinovirus sp.); experiment: Inhibition of HRV14 3C protease at 1 uM; conditions: rhinovirus B14
[4] = biological target: T1, Human rhinovirus A protease (Human rhinovirus sp.); experiment: Inhibition of HRV14 3C protease at 0.1 uM; conditions: rhinovirus B14
[5] = Cytotoxicity against human HeLa cells after 5 days; format: cell-based; conditions: read-out: Maximal non-toxic dose 50
Outline: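 HeLa (Ohio strain) cells plated at about 10^4 cells per ml in 24-well plates, kept at 33 °C in 3% CO2 in DMEM with 1% non-essential amino acids and 10% FCS. Exposed to decreasing compound concentrations for 5 days; viability read by neutral red uptake. MNTD50 (dose inhibiting less than 50% replication vs control) obtained by regression; triplicate.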

rhinovirus B14 = experiment: Antiviral activity against HRV14; format: functional, organism-based; conditions: Rhinovirus B; read-out: ID50 (the source's name)
Outline: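 HeLa (Ohio) monolayers at 33 °C, 3% CO2, in DMEM with 1% non-essential amino acids and 10% FCS. Infected with HRV-14 at MOI 0.1, then decreasing compound amounts added. After 24 h, freeze-thaw; supernatant titrated under 2% nutrient agar and plaques counted after neutral red staining. ID50 derived from plaque counts.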

[6] = Inhibition of HRV 3C protease; parameters: species or system Human rhinovirus sp.
[7] = biological target: T1, Human rhinovirus A protease (Human rhinovirus sp.); experiment: Inhibition of HRV14 3C protease at 0.16 to 100 uM; conditions: rhinovirus B14
Outline: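 Colorimetric HRV14 3C protease assay: 0.7 uM enzyme, EALFQ-pNA substrate, Hepes pH 7.5 buffer with 0.12 mM DTT and 1 mM EDTA. Compound tested across 0.16 to 100 µM; p-nitroaniline release read at 405 nm after 60 min at 30 °C.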

[8] = biological target: T1, Human rhinovirus A protease (Human rhinovirus sp.); experiment: Inhibition of HRV14 3C protease at 1 mM; conditions: rhinovirus B14
Human alphaherpesvirus 2 = experiment: Antiviral activity against HSV2; format: functional, organism-based
Influenza A virus = experiment: Antiviral activity against WSN influenza A virus; format: functional, organism-based
Outline: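 Cell-based antiviral test in the VERO/MDCK cell set, run on 24-well plates by analogy with the HeLa/rhinovirus method. Activity was scored after 48 h of incubation at 37 °C under 5% CO2.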

Row | SMILES | Activity [1] | inhibition [2] [%] | inhibition [3] [%] | inhibition [4] [%] | also measured
1 | NC(=O)c1cc(Cc2ccccc2)cc(C(=O)CBr)c1 | inactive | 68 | 30 | 0 | –
2 | NC(=O)c1cc(Cc2ccccc2)cc(C(=O)CCl)c1 | inactive | 91 | 79 | 14 | MNTC at 120 h [5]: 0.75 µg/mL; IC50 (rhinovirus B14): > 0.75 µg/mL
3 | NC(=O)c1cccc(C(=O)CCl)c1 | – | > 50 | – | – | MNTC at 120 h [5]: 3.12 µg/mL
4 | NC(=O)c1cccc(C(=O)C(Br)Br)c1 | – | > 50 | – | – | –
5 | CCOC(=O)CCn1c(=O)c2ccccc2n(CC(=O)c2ccccc2)c1=O | – | – | – | – | IC50 [6]: 55400 nM
6 | NC(=O)c1cccc(C(=O)C(Cl)Cl)c1 | – | > 50 | – | – | –
7 | NC(=O)c1cc(Cc2ccc3ccccc3c2)cc(C(=O)CCl)c1 | inactive | 81 | 61 | 25 | MNTC at 120 h [5]: 0.75 µg/mL; IC50 (rhinovirus B14): > 0.75 µg/mL
8 | NC(=O)c1cc(C(=O)CBr)cc(C(=O)Nc2ccc3ccccc3c2)c1 | inactive | 80 | 19 | 5 | –
9 | NC(=O)c1cc(Cc2ccc3ccccc3c2)cc(C(=O)C(Br)Br)c1 | – | > 70 | – | – | –
10 | NC(=O)c1cc(Cc2ccccc2)cc(C(=O)C(Br)Br)c1 | inactive | 75 | 27 | 14 | –
11 | NC(=O)c1cc(Cc2ccc3ccccc3c2)cc(C(=O)CBr)c1 | inactive | 83 | 39 | 12 | –
12 | CCOC(=O)/C=C/[C@H](C[C@@H]1CCNC1=O)NC(=O)[C@@H](CC(=O)[C@@H](NC(=O)c1cc(C)on1)C(C)C)Cc1ccc(F)cc1 | inactive | – | – | – | –
13 | NC(=O)c1cccc(C(=O)C(F)(F)F)c1 | – | – | – | – | Activity [7]: inactive
14 | NC(=O)c1cc(C(=O)CBr)cc(C(=O)Nc2ccccc2)c1 | inactive | 86 | 27 | 8 | –
15 | NC(=O)CCN(NC(=O)[C@H](Cc1ccccc1)NC(=O)OCc1ccccc1)C(=O)CBr | – | – | – | – | IC50 [6]: 48 nM
16 | CC(=O)N[C@@H](CC(C)C)C(=O)N[C@@H](CC(C)C)C(=O)N[C@H](C=O)CCCNC(=N)N | – | – | – | – | inhibition [8]: 57%
17 | CCOC(=O)/C=C/[C@H](CCC(N)=O)CC(=O)[C@H](Cc1ccccc1)NC(=O)[C@H](CC(C)C)NC(=O)OCc1ccccc1 | – | – | – | – | IC50 [6]: 540 nM
18 | NC(=O)c1cccc(C(=O)CBr)c1 | inactive | 85 | 23 | 4 | MNTC at 120 h [5]: > 100 µg/mL; IC50 (rhinovirus B14): 25 µg/mL (≈ 103 µM); Activity (Human alphaherpesvirus 2): Active; Activity (Influenza A virus): Active
19 | O=C(CBr)c1ccc2c(c1)C(=O)NC2 | inactive | 70 | 25 | 0 | –
